Measured values taken from ChEMBL document CHEMBL4346653, “A2B Adenosine Receptor Antagonists with Picomolar Potency” (J Med Chem, 2019).

Key:
[1] = target: Adenosine receptor A2a (Homo sapiens, UniProt P29274); assay: Displacement of [3H]MSX-2 from recombinant human A2A adenosine receptor expressed in CHO cell membranes measured after 30 mins in presence of adenosine deaminase by liquid scintillation counting method
Summary of the method: (§1)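 Competition binding on membranes of cells recombinantly expressing the human receptor (CHO or HEK cells), with tritiated radioligand per subtype: [3H]PSB-603 for A2B, [3H]MSX-2 for A2A, [3H]CCPA for A1, [3H]PSB-11 for A3. Ki ± SEM from n = 3, some from extrapolated curves. Weak binders are reported as % inhibition of radioligand binding at 1 μM.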

[2] = target: T1, Adenosine receptor A1 (Homo sapiens, UniProt P30542); assay: Displacement of [3H]CCPA from recombinant human A1 adenosine receptor expressed in CHO cell membranes measured after 90 mins in presence of adenosine deaminase by liquid scintillation counting method; summary of the method: as §1
T1 sequence (P30542 whole entry): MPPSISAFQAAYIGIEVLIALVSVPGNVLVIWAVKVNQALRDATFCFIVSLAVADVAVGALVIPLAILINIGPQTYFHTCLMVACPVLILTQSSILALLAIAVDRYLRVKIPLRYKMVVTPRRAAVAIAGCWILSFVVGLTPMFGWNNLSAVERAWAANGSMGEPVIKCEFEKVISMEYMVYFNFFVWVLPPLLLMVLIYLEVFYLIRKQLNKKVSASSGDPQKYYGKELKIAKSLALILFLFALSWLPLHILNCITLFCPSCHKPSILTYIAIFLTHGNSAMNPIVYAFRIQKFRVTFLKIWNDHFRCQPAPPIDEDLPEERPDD

[3] = target: T2, Adenosine receptor A2b (Homo sapiens, UniProt P29275); assay: Displacement of [3H]PSB-603 from recombinant human A2B adenosine receptor expressed in CHO cell membranes measured after 75 mins in presence of adenosine deaminase by liquid scintillation counting method; summary of the method: as §1
T2 sequence (P29275 whole entry): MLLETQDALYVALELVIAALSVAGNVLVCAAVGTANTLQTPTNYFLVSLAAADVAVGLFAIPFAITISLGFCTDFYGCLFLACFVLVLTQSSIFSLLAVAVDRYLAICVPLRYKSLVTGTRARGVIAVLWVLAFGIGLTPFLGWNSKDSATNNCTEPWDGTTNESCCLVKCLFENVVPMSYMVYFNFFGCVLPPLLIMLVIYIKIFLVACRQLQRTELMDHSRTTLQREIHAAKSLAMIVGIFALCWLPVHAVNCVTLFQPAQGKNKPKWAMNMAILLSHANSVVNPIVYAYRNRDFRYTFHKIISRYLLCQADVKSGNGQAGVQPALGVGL

[4] = target: T3, Adenosine receptor A3 (Homo sapiens) (UniProt P0DMS8); assay: Displacement of [3H]PSB-11 from recombinant human A3 adenosine receptor expressed in CHO cell membranes at 1 uM measured after 45 mins in presence of adenosine deaminase by liquid scintillation counting method relative to control
T3 sequence (whole entry): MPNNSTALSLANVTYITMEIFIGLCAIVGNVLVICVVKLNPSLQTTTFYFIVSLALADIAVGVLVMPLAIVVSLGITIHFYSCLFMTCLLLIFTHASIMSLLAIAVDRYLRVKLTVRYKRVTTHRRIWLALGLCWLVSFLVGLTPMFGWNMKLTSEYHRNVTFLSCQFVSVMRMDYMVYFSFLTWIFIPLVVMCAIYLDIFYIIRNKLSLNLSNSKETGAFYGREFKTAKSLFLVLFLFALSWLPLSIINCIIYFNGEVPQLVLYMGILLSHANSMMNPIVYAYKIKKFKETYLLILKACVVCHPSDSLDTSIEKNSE
Summary of the method: (§2)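 Single-point competition binding at human AR subtype membranes, each against its own tritiated radioligand. The test compound is given at 1 μM, and the result is reported as percent inhibition of radioligand binding. The radioligand-specific footnotes give n = 3.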

[5] = target: T4, Adenosine receptor A3 (Homo sapiens, UniProt P0DMS8); assay: Displacement of [3H]PSB-11 from recombinant human A3 adenosine receptor expressed in CHO cell membranes measured after 45 mins in presence of adenosine deaminase by liquid scintillation counting method; summary of the method: as §1
T4 sequence (P0DMS8 whole entry): T3 sequence (whole entry)

[6] = species on record: Homo sapiens; assay: Selectivity index, ratio of Ki for displacement of [3H]MSX-2 from recombinant human A2A adenosine receptor expressed in CHO cell membranes to Ki for displacement of [3H]PSB-603 from recombinant human A2B adenosine receptor expressed in CHO cell membranes
[7] = target: T5, Adenosine receptor A1 (Homo sapiens) (UniProt P30542); assay: Displacement of [3H]CCPA from recombinant human A1 adenosine receptor expressed in CHO cell membranes at 1 uM measured after 90 mins in presence of adenosine deaminase by liquid scintillation counting method relative to control; summary of the method: as §2
T5 sequence (whole entry): T1 sequence (P30542 whole entry)

Sequence of Adenosine receptor A2a (P29274 whole entry): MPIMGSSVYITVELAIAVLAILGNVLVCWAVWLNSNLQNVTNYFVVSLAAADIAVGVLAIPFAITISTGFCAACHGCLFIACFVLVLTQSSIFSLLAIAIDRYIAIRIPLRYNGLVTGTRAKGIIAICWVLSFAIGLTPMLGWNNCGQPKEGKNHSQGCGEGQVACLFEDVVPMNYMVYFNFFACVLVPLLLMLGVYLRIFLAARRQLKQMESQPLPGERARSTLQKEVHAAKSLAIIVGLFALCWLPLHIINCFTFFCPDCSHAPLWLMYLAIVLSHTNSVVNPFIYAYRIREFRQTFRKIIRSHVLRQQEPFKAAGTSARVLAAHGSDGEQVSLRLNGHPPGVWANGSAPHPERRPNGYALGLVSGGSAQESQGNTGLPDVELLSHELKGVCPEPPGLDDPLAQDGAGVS

SMILES | Ki [1] [nM] | Ki [2] [nM] | Ki [3] [nM] | inhibition [4] [%] | Ki [5] [nM] | Ratio Ki [6] | inhibition [7] [%]
CCCn1c(=O)[nH]c2nc(-c3ccc(S(=O)(=O)N4CCN(Cc5ccc(OCCO)cc5)CC4)cc3)[nH]c2c1=O | 241 | 560 | 12.2 | 17 | > 1000 | 20 | –
CCCn1c(=O)[nH]c2nc(-c3ccc(S(=O)(=O)N4CCN(c5ccc(OCCO)cc5)CC4)cc3)[nH]c2c1=O | 168 | > 1000 | 6.08 | 23 | > 1000 | 30 | 24
CCCn1c(=O)[nH]c2nc(-c3ccc(S(=O)(=O)N4CCN(Cc5cccc(C)c5)CC4)cc3)[nH]c2c1=O | 189 | 795 | 0.397 | 17 | > 1000 | 480 | –
CCCn1c(=O)[nH]c2nc(-c3ccc(S(=O)(=O)N4CCN(Cc5ccc(OCCOCCOC)cc5)CC4)cc3)[nH]c2c1=O | 314 | 1010 | 7.02 | 30 | > 1000 | 50 | –
CCCn1c(=O)[nH]c2nc(-c3ccc(S(=O)(=O)N4CCN(c5ccccc5C)CC4)cc3)[nH]c2c1=O | 140 | 419 | 0.432 | 25 | > 1000 | 320 | –
CCCn1c(=O)[nH]c2nc(-c3ccc(S(=O)(=O)N4CCN(C(=O)c5ccccc5)CC4)cc3)[nH]c2c1=O | 143 | > 1000 | 5.69 | 26 | > 1000 | 30 | 15
CCCn1c(=O)[nH]c2nc(-c3ccc(S(=O)(=O)N(C)CCc4ccccc4)cc3)[nH]c2c1=O | 357 | 1040 | 1.69 | 4 | > 1000 | 210 | –
CCCn1c(=O)[nH]c2nc(-c3ccc(S(=O)(=O)N4CCN(Cc5ccc(Br)cc5)CC4)cc3)[nH]c2c1=O | 77.8 | > 1000 | 0.153 | 28 | > 1000 | 510 | 31
CCCn1c(=O)[nH]c2nc(-c3ccc(S(=O)(=O)N4CCN(c5ccccc5)CC4)cc3)[nH]c2c1=O | 122 | 364 | 0.643 | 27 | > 1000 | 190 | –
CCCn1c(=O)[nH]c2nc(-c3ccc(S(=O)(=O)N(C)C)cc3)[nH]c2c1=O | 52.7 | 190 | 18.6 | – | 1220 | 3 | –
CCCn1c(=O)[nH]c2nc(-c3ccc(S(=O)(=O)N4CCN(c5cccc(OC)c5)CC4)cc3)[nH]c2c1=O | 197 | > 1000 | 0.616 | -1 | > 1000 | 320 | -3
CCCn1c(=O)[nH]c2nc(-c3ccc(S(=O)(=O)N4CCN(Cc5cc(F)cc(OC)c5)CC4)cc3)[nH]c2c1=O | 160 | > 1000 | 1.02 | 12 | > 1000 | 160 | 31
CCCn1c(=O)[nH]c2nc(-c3ccc(S(=O)(=O)N4CCN(c5ccccc5)C(C)C4)cc3)[nH]c2c1=O (stereo not drawn) | 293 | > 1000 | 7.15 | -2 | > 1000 | 40 | 15
CCCn1c(=O)[nH]c2nc(-c3ccc(S(=O)(=O)N4CCN(Cc5ccc(OC)c(F)c5)CC4)cc3)[nH]c2c1=O | 245 | > 1000 | 0.894 | 15 | > 1000 | 270 | 24
CCCn1c(=O)[nH]c2nc(-c3ccc(S(=O)(=O)N4CCN(c5ccccc5Cl)CC4)cc3)[nH]c2c1=O | 204 | > 1000 | 0.403 | 32 | > 1000 | 510 | 25
CCCn1c(=O)[nH]c2nc(-c3ccc(S(=O)(=O)N4CCN(c5ccc(F)cc5)CC4)cc3)[nH]c2c1=O | 108 | > 1000 | 0.644 | 38 | > 1000 | 170 | 14
CCCn1c(=O)[nH]c2nc(-c3ccc(S(=O)(=O)N4CCN(c5ccc(O)cc5)CC4)cc3)[nH]c2c1=O | 96.7 | 356 | 4.3 | 21 | > 1000 | 20 | –
CCCn1c(=O)c2[nH]c(-c3ccc(S(=O)(=O)N4CCN(c5ccc(Cl)cc5)CC4)cc3)nc2n(CC)c1=O | 322 | > 1000 | 4.31 | 28 | > 1000 | 75 | 24
CCCn1c(=O)[nH]c2nc(-c3ccc(S(=O)(=O)N4CCN(C)CC4)cc3)[nH]c2c1=O | 140 | 334 | 48.2 | 7 | > 1000 | 3 | –
CCCn1c(=O)[nH]c2nc(-c3ccc(S(=O)(=O)N4CCN(c5ccc(Cl)c(O)c5)CC4)cc3)[nH]c2c1=O | 40.7 | 113 | 0.421 | 31 | > 1000 | 100 | –
CCCn1c(=O)[nH]c2nc(-c3ccc(S(=O)(=O)N4CCN(Cc5ccc(N=[N+]=[N-])cc5)CC4)cc3)[nH]c2c1=O | 208 | 492 | 0.244 | 32 | > 1000 | 850 | –
CCCn1c(=O)[nH]c2nc(-c3ccc(S(=O)(=O)N4CCN(c5ccc(Cl)c(OC)c5)CC4)cc3)[nH]c2c1=O | 35.3 | 535 | 0.215 | 46 | > 1000 | 160 | –
CCCn1c(=O)[nH]c2nc(-c3ccc(S(=O)(=O)N4CCN(Cc5ccc(F)c(OC)c5)CC4)cc3)[nH]c2c1=O | 135 | > 1000 | 0.629 | -5 | > 1000 | 220 | 25
CCCn1c(=O)[nH]c2nc(-c3ccc(S(=O)(=O)N4CCN(c5ccc(O)c(Cl)c5)CC4)cc3)[nH]c2c1=O | 93.8 | > 1000 | 3.55 | 41 | > 1000 | > 30 | 37
CCCn1c(=O)[nH]c2nc(-c3ccc(S(=O)(=O)N4CCN(c5ccccc5Br)CC4)cc3)[nH]c2c1=O | 89.5 | > 1000 | 0.137 | 20 | > 1000 | 650 | 28
CCCn1c(=O)[nH]c2nc(-c3ccc(S(=O)(=O)N4CCN(Cc5cccc(OC)c5)CC4)cc3)[nH]c2c1=O | 131 | 205 | 1.28 | 27 | > 1000 | 100 | –
